ChEMBL document CHEMBL4354865 (J Med Chem, 2020)
Active and inactive are the calls of the source. No cut-off for these calls is given here.

How the values were obtained:
[1] = Cytotoxicity against human A375 cells assessed as cell viability at 1 uM measured after 48 hrs by MTT assay relative to control; format: cell-based, A-375; settings: read-out: Activity
Summary of the method: (§1)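 A375 cells, unstimulated or stimulated with recombinant human IFN-γ, were left untreated or treated with 1 µM compound for 48 h. L-Kyn was measured by HPLC and cell viability was assessed.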

[2] = target: T1, Indoleamine 2,3-dioxygenase 1 (Homo sapiens, UniProt P14902); experiment: Inhibition of IDO1 in IFNgamma-stimulated human A375 cells assessed as reduction in L-Kyn level at 1 uM measured after 48 hrs by HPLC analysis relative to control; summary of the method: as §1
Target sequence in this assay (P14902 whole entry, looked up): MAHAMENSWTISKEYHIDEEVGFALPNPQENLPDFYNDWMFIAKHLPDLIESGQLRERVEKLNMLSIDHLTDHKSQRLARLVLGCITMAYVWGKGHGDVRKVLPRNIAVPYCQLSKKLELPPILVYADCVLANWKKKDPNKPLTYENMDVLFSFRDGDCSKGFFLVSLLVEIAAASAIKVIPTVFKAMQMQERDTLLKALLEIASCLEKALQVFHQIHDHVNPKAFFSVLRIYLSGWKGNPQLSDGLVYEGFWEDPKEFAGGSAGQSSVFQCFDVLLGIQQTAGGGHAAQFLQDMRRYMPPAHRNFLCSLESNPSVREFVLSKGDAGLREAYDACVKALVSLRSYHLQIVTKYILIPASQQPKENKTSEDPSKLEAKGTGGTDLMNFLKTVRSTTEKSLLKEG

[3] = target: T1, Indoleamine 2,3-dioxygenase 1; experiment: Inhibition of IDO1 in IFNgamma-stimulated human A375 cells assessed as reduction in L-Kyn level measured after 48 hrs by HPLC analysis
Target sequence in this assay (P14902 whole entry): as the sequence (P14902 whole entry, looked up) above

Monocyte [4] = experiment: Cytotoxicity against human monocytes assessed as reduction in cell viability at 30 uM measured after 24 hrs by Annexin-V APC/7-AAD staining based flow cytometric analysis
Summary of the method: (§2)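 Monocytes from healthy donors (n=3) and from PDAC patients (n=3) were treated for 24 h, with DMSO as control. Viability was normalized to untreated cells. Healthy-donor cells received a range of concentrations; PDAC cells received 30 µM.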

Monocyte [5] = experiment: Cytotoxicity against PDAC patient derived monocytes assessed as reduction in cell viability at 30 uM measured after 24 hrs by Annexin-V APC/7-AAD staining based flow cytometric analysis; settings: human; summary of the method: as §2
[6] = Chemical stability of the compound; format: physicochemical
[7] = Inhibition of CYP3A in rat liver microsomes assessed as reduction in aminopyrine N-demethylase activity preincubated for 3 mins followed by NADPH addition and measured after 15 mins by iodometric titration method; format: ADME
Summary of the method: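 IC50 derived by fitting concentration–response curves for inhibition of aminopyrine N-demethylase activity, with ketoconazole run as the reference CYP3A inhibitor.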

[8] = target: T1, Indoleamine 2,3-dioxygenase 1; experiment: Inhibition of IDO1 in IFNgamma-stimulated human DAN-G cells assessed as reduction in L-Kyn level measured after 48 hrs by HPLC analysis; format: cell-based
Target sequence in this assay (P14902 whole entry): as the sequence (P14902 whole entry, looked up) above

[9] = target: T1, Indoleamine 2,3-dioxygenase 1; experiment: Selectivity ratio of IC50 for IDO1 in IFNgamma-stimulated human DAN-G cells to IC50 for IDO1 in IFNgamma-stimulated human LXF-289 cells
Target sequence in this assay (P14902 whole entry, looked up): as above

[10] = target: T1, Indoleamine 2,3-dioxygenase 1; experiment: Selectivity ratio of IC50 for IDO1 in IFNgamma-stimulated human DAN-G cells to IC50 for IDO1 in IFNgamma-stimulated human MCF7 cells
Target sequence in this assay (P14902 whole entry, looked up): as above

Monocyte [11] = experiment: Effect on anti-CD3/anti-CD28-stimulated CD3+T cell proliferation in PDAC patient derived non-suppressive monocytes co-cultured with human PBMC at 30 uM preincubated for 4 days followed by co-culturing of monocytes and measured after 24 hrs by flow cytometric analysis; format: cell-based
Summary of the method: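 PDAC patient monocytes (suppressive or non-suppressive) were pre-treated with 30 µM compound or DMSO, then co-cultured for 4 days with Cell Trace-labelled activated CD3+ T cells. T-cell proliferation was read from proliferation peaks and normalized to activated T cells cultured without myeloid cells. Data are mean ± SEM; Mann-Whitney test.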

[12] = Metabolic stability in CD-1 mouse liver microsomes assessed as parent compound remaining at 50 uM measured after 1 hr in presence of NADPH generating system by UV-LC/MS analysis; format: ADME, Microsome; settings: read-out: Stability
Summary of the method: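 Mouse liver microsomes activated with NADPH. Residual parent compound was measured after 1 h incubation.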

[13] = Metabolic stability in CD-1 mouse liver microsomes assessed as parent compound remaining at 50 uM measured after 1 hr in presence of NADPH by UV-LC/MS analysis
[14] = target: T1, Indoleamine 2,3-dioxygenase 1; experiment: Inhibition of IDO1 in IFNgamma-stimulated human MCF7 cells assessed as reduction in L-Kyn level measured after 48 hrs by HPLC analysis; format: cell-based
Target sequence in this assay (P14902 whole entry): as the sequence (P14902 whole entry, looked up) above

[15] = target: T1, Indoleamine 2,3-dioxygenase 1; experiment: Inhibition of IDO1 in IFNgamma-stimulated human A375 cells assessed as reduction in L-Kyn level at 10 uM measured after 48 hrs by HPLC analysis relative to control
Summary of the method: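 Screen in melanoma A375 cells, which express IDO1 when treated with recombinant human IFN-γ. Cells were left untreated or given 10 µM compound for 48 h. L-Kyn was then measured. Cell viability was also checked.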
Target sequence in this assay (P14902 whole entry, looked up): as above

[16] = target: T1, Indoleamine 2,3-dioxygenase 1; experiment: Inhibition of IDO1 in IFNgamma-stimulated human HepG2 cells assessed as reduction in L-Kyn level measured after 48 hrs by HPLC analysis; format: cell-based
Target sequence in this assay (P14902 whole entry): as the sequence (P14902 whole entry, looked up) above

Mus musculus [17] = experiment: In vivo inhibition of IDO1 in BALB/c mouse assessed as reduction in L-kyn level at 10 mg/kg, iv measured after 8 hrs by LC-HRMS analysis; format: functional, organism-based
Summary of the method: (§3)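 After a single 10 mg/kg i.v. dose in mice, plasma L-Kyn was measured at 0, 2, 5, 15 and 30 min and at 8 h post-injection, and compared with basal level.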

[18] = target: T1, Indoleamine 2,3-dioxygenase 1; experiment: Inhibition of IDO1 in IFNgamma-stimulated human LXF-289 cells assessed as reduction in L-Kyn level measured after 48 hrs by HPLC analysis
Target sequence in this assay (P14902 whole entry): as the sequence (P14902 whole entry, looked up) above

[19] = target: Indoleamine 2,3-dioxygenase 1 (Mus musculus, UniProt P28776); experiment: Inhibition of mouse IDO1 transfected in P815 cells assessed as reduction in L-Kyn level measured after 16 hrs by HPLC analysis; format: cell-based
Indoleamine 2,3-dioxygenase 1 (Mus musculus, UniProt P28776), sequence (P28776 whole entry): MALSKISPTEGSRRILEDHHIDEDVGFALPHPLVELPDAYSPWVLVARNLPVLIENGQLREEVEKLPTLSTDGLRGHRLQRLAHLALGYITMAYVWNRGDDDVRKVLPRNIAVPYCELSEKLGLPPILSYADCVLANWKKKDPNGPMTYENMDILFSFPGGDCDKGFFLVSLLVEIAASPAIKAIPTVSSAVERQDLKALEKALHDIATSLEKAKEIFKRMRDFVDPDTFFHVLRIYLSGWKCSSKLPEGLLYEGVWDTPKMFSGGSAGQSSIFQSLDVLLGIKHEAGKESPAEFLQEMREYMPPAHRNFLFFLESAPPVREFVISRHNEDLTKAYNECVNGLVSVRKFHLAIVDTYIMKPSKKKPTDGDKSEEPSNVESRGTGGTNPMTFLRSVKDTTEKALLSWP
Summary of the method: (§4)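 P815 mastocytoma cells stably expressing mouse IDO1 (P1.IDO1) or TDO (P1.TDO) were treated with serial dilutions for 16 h. L-Kyn secreted into the culture supernatant was quantified by HPLC, and an IC50 was determined in each line.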

[20] = Inhibition of CYP450 in rat liver microsomes assessed as reduction in aminopyrine N-demethylase activity preincubated for 3 mins followed by NADPH addition and measured after 15 mins by iodometric titration method; format: ADME
Summary of the method: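 CYP inhibition read by aminopyrine N-demethylase activity, with IC50 determined from concentration–response curves. Ketoconazole (CYP3A inhibitor) served as reference.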

[21] = Drug metabolism in CD-1 mouse liver microsomes assessed as oxidative N-dealkylation at 50 uM measured after 1 hr by LC-HRMS analysis; format: ADME, Microsome
[22] = target: T1, Indoleamine 2,3-dioxygenase 1; experiment: Inhibition of IDO1 in IFNgamma-stimulated human HeLa cells assessed as reduction in L-Kyn level measured after 48 hrs by HPLC analysis; format: cell-based
Target sequence in this assay (P14902 whole entry): as the sequence (P14902 whole entry, looked up) above

[23] = target: T1, Indoleamine 2,3-dioxygenase 1; experiment: Inhibition of IDO1 in PDAC patient derived suppressive monocytes co-cultured with human PBMC assessed as reduction in anti-CD3/anti-CD28-stimulated CD3+T cell proliferation at 30 uM preincubated for 4 days followed by co-culturing of monocytes and measured after 24 hrs by flow cytometric analysis
Target sequence in this assay (P14902 whole entry, looked up): as above

Mus musculus [24] = experiment: In vivo inhibition of IDO1 in BALB/c mouse assessed as reduction in L-kyn level at 10 mg/kg, iv measured up to 30 mins by LC-HRMS analysis; format: functional, organism-based; summary of the method: as §3
[25] = target: Tryptophan 2,3-dioxygenase (Mus musculus, UniProt P48776); experiment: Inhibition of mouse TDO transfected in P815 cells assessed as reduction in L-Kyn level measured after 16 hrs by HPLC analysis; format: cell-based; summary of the method: as §4
Tryptophan 2,3-dioxygenase, sequence (P48776 whole entry): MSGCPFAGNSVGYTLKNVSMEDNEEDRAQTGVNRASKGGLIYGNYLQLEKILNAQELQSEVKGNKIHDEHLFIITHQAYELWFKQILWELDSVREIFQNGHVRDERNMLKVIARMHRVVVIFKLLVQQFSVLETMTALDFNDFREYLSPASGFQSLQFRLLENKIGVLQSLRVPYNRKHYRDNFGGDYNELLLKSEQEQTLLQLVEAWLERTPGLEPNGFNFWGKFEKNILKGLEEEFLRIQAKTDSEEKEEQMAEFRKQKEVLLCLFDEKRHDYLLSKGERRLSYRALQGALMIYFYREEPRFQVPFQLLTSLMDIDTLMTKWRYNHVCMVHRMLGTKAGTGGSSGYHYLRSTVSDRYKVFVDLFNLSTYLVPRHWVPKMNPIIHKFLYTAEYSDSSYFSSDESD

[26] = Drug metabolism in CD-1 mouse liver microsomes assessed as benzimidazole oxidation at 50 uM measured after 1 hr by LC-HRMS analysis; format: ADME, Microsome
[27] = target: T1, Indoleamine 2,3-dioxygenase 1; experiment: Selectivity ratio of IC50 for IDO1 in IFNgamma-stimulated human DAN-G cells to IC50 for IDO1 in IFNgamma-stimulated human HepG2 cells
Target sequence in this assay (P14902 whole entry, looked up): as the sequence (P14902 whole entry, looked up) above

[28] = target: T1, Indoleamine 2,3-dioxygenase 1; experiment: Binding affinity to NT650-NHS fluorophore-labeled recombinant human N-terminal His-tagged IDO1 expressed in Escherichia coli measured after 10 mins by microscale thermophoresis assay
[29] = target: T1, Indoleamine 2,3-dioxygenase 1; experiment: Selectivity ratio of IC50 for IDO1 in IFNgamma-stimulated human DAN-G cells to IC50 for IDO1 in IFNgamma-stimulated human A375 cells
[30] = target: T1, Indoleamine 2,3-dioxygenase 1; experiment: Selectivity ratio of IC50 for IDO1 in IFNgamma-stimulated human DAN-G cells to IC50 for IDO1 in IFNgamma-stimulated human HeLa cells

N#Cc1ccc(C(=O)NCc2cccc(Cn3cnc4ccccc43)c2)cc1F
viability at 48 h, 1 µM [1]: 100%
inhibition [2]: 32%

O=C(NCc1cccc(Cn2cnc3ccccc32)c1)c1ccc(C(F)(F)F)cc1
viability at 48 h, 1 µM [1]: 97%
inhibition [2]: 81%

O=C(NCc1cccc(Cn2cnc3ccccc32)c1)c1ccco1
viability at 48 h, 1 µM [1]: 100%
inhibition [2]: 25%

O=C(NCc1cccc(Cn2ccc3ccccc32)c1)c1cc(Br)c[nH]1
viability at 48 h, 1 µM [1]: 100%
inhibition [2]: 0%

O=C(NCc1cccc(Cn2cnc3ccccc32)c1)c1ccccc1
viability at 48 h, 1 µM [1]: 98%
inhibition [2]: 32%

N#Cc1ccc(C(=O)NCc2cccc(Cn3cnc4ccccc43)c2)c(F)c1
viability at 48 h, 1 µM [1]: 99%
inhibition [2]: 37%

O=C(NCc1cccc(Cn2cnc3ccccc32)c1)c1ccc[nH]1
viability at 48 h, 1 µM [1]: 94%
inhibition [2]: 72%

O=C(NCc1cccc(Cn2cnc3ccccc32)c1)c1ccc(Br)cc1
viability at 48 h, 1 µM [1]: 96%
IC50 [3]: 0.134 µM
inhibition [2]: 98%

Cc1cc(C(=O)NCc2cccc(Cn3cnc4ccccc43)c2)ccc1C#N
viability at 48 h, 1 µM [1]: 94%
inhibition [2]: 44%

O=C(NCc1cccc(Cn2cnc3ccccc32)c1)c1cccs1
viability at 48 h, 1 µM [1]: 98%
inhibition [2]: 62%

O=C(Cc1ccc2c(c1)OCO2)NCc1cccc(Cn2cnc3ccccc32)c1
viability at 48 h, 1 µM [1]: 96%
inhibition [2]: 5%

O=C(NCc1cccc(Cn2cnc3ccccc32)c1)c1ccc(Cl)cc1
viability at 48 h, 1 µM [1]: 96%
IC50 [3]: 0.477 µM
inhibition [2]: 99%

NS(=O)(=O)NCCNc1nonc1C(=NO)Nc1ccc(F)c(Br)c1 [EPACADOSTAT]
viability at 48 h, 1 µM [1]: 97%
Activity (Monocyte [4]): Non-Toxic
Activity (Monocyte [5]): Non-Toxic

Cc1ccc2[nH]c(C(=O)NCc3cccc(Cn4cnc5ccccc54)c3)cc2c1
viability at 48 h, 1 µM [1]: 99%
IC50 [3]: 0.636 µM
inhibition [2]: 90%

O=C(NCc1cccc(Cn2cnc3ccc(Br)cc32)c1)c1cc(Br)c[nH]1
viability at 48 h, 1 µM [1]: 99%
IC50 [3]: 0.019 µM
Stability [6]: Unstable
inhibition [2]: 98%

O=C(NCc1cccc(Cn2cnc3ccccc32)c1)c1nc2ccccc2[nH]1
viability at 48 h, 1 µM [1]: 100%
IC50 [3]: 0.407 µM
inhibition [2]: 83%

COc1ccc2[nH]c(C(=O)NCc3cccc(Cn4cnc5ccccc54)c3)cc2c1
viability at 48 h, 1 µM [1]: 55%

O=C(NCc1cccc(Cn2cnc3ccccc32)c1)c1cc2cc(O)ccc2[nH]1
viability at 48 h, 1 µM [1]: 99%
IC50 [3]: 0.781 µM
inhibition [2]: 71%

CC(=O)NCC(=O)NCc1cccc(Cn2cnc3ccccc32)c1
viability at 48 h, 1 µM [1]: 100%
inhibition [2]: 0%

O=C(NCc1cccc(Cn2cnc3ccccc32)c1)c1ccc(F)cc1
viability at 48 h, 1 µM [1]: 89%
IC50 [3]: 0.961 µM
inhibition [2]: 88%

O=C(NCc1cccc(Cn2cnc3ccccc32)c1)c1cc2ccccc2o1
viability at 48 h, 1 µM [1]: 100%
IC50 [3]: 0.413 µM
inhibition [2]: 91%

CC(=O)N1CCN(c2ccc(OCC3COC(Cn4ccnc4)(c4ccc(Cl)cc4Cl)O3)cc2)CC1 (centres undefined) [KETOCONAZOLE]
IC50 [7]: 6.4 µM

O=C(OCc1cccc(Cn2cnc3ccccc32)c1)c1cc(Br)c[nH]1
viability at 48 h, 1 µM [1]: 100%
inhibition [2]: 0%

O=C(NCc1cccc(Cn2cnc3ccccc32)c1)c1cc(Br)c[nH]1
IC50 [8]: 0.605 µM
Ratio IC50 [9]: > 1
Ratio IC50 [10]: > 1
Activity (Monocyte [11]): Non-Toxic
remaining at 1 h, 50 µM [12]: 32%
remaining at 1 h, 50 µM [13]: 32%
IC50 [14]: 0.021 µM
viability at 48 h, 1 µM [1]: 85 to 100%
inhibition [15]: > 30%
IC50 [16]: 0.043 µM
inhibition (Mus musculus [17]): inactive
IC50 [18]: 0.014 µM
Activity (Monocyte [4]): Non-Toxic
IC50 [19]: 0.0127 µM
IC50 [20]: 67.7 µM
Drug metabolism [21]: Metabolite_Detected
Activity (Monocyte [5]): Non-Toxic
IC50 [22]: 0.064 µM
inhibition [23]: Active
inhibition (Mus musculus [24]): Active
IC50 [25]: 5.46 µM
Drug metabolism [26]: Metabolite_Detected
Ratio IC50 [27]: > 1
Kd [28]: 0.55 µM
Ratio IC50 [29]: > 1
Ratio IC50 [30]: > 1
inhibition [2]: 96%

O=C(NCc1cccc(Cn2cnc3ccccc32)c1)c1cc2ccccc2s1
viability at 48 h, 1 µM [1]: 88%
inhibition [2]: 77%

Cc1ccc(C(=O)NCc2cccc(Cn3cnc4ccccc43)c2)cc1
viability at 48 h, 1 µM [1]: 94%
IC50 [3]: 0.327 µM
inhibition [2]: 88%

N#Cc1ccc(C(=O)NCc2cccc(Cn3cnc4ccccc43)c2)cc1
IC50 [8]: 1.94 µM
remaining at 1 h, 50 µM [12]: 59%
remaining at 1 h, 50 µM [13]: 59%
IC50 [14]: 0.11 µM
viability at 48 h, 1 µM [1]: 100%
IC50 [19]: 0.112 µM
inhibition (INH) ([20]; rat, microsomes, 0.25 h): Not Active
Drug metabolism [21]: Metabolite_Detected
IC50 [25]: 32.3 µM
Drug metabolism [26]: Metabolite_Detected
IC50 [3]: 0.09 µM
inhibition [2]: 88%

NCCCC(=O)NCc1cccc(Cn2cnc3ccccc32)c1
viability at 48 h, 1 µM [1]: 100%
inhibition [2]: 0%

O=C(CNC(=O)c1ccccc1)NCc1cccc(Cn2cnc3ccccc32)c1
viability at 48 h, 1 µM [1]: 99%
inhibition [2]: 13%

O=C(CCN1CCOCC1)NCc1cccc(Cn2cnc3ccccc32)c1
viability at 48 h, 1 µM [1]: 100%
inhibition [2]: 0%
